# Columns and labels:
# [1] = system: Aspergillus niger; test: Antifungal activity against Aspergillus niger at 2% by disc diffusion assay
# [2] = system: Candida albicans; test: Antifungal activity against Candida albicans at 200 ug/disc by disc diffusion assay
# [3] = system: Aspergillus flavus; test: Antifungal activity against Aspergillus flavus at 2% by disc diffusion assay
# [4] = system: Scopulariopsis brevicaulis; test: Antifungal activity against Scopulariopsis brevicaulis at 2% by disc diffusion assay
# [5] = system: Serratia marcescens; test: Antibacterial activity against Serratia marcescens at 200 ug/disc by disc diffusion assay
# [6] = system: Escherichia coli; test: Antibacterial activity against Escherichia coli at 50 uL/well by well diffusion assay; assay type: functional
# In short: (§1)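 Bauer-type diffusion assay. Test compounds were at 2% in DMSO. The read-out was the diameter (mm) of the inhibition zone, with chloramphenicol as the reference agent.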
# [7] = system: Staphylococcus aureus; test: Antibacterial activity against Staphylococcus aureus at 200 ug/disc by disc diffusion assay
# [8] = system: Geotrichum candidum; test: Antifungal activity against Geotrichum candidum at 2% by disc diffusion assay
# [9] = system: Trichophyton rubrum; test: Antifungal activity against Trichophyton rubrum at 50 uL/well by well diffusion assay; assay type: functional
# In short: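 Agar discs (10 mm) carrying spores and hyphae were shaken in sterile distilled water. 1 mL of the spore suspension was plated and mixed with 15 mL molten SDA, then left to set. Compounds were at 2% in DMSO, applied per Bauer's diffusion method. The read-out was the inhibition zone (mm).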
# [10] = system: Fusarium oxysporum; test: Antifungal activity against Fusarium oxysporum at 2% by disc diffusion assay
# [11] = system: Micrococcus luteus; test: Antibacterial activity against Micrococcus luteus at 50 uL/well by well diffusion assay; assay type: functional
# In short: as §1
# [12] = system: Pseudomonas aeruginosa; test: Antibacterial activity against Pseudomonas aeruginosa at 200 ug/disc by disc diffusion assay
# [13] = system: Bacillus cereus; test: Antibacterial activity against Bacillus cereus at 200 ug/disc by disc diffusion assay
Structure (SMILES),diameter of the inhibition zone (DIZ) [1] [mm],diameter of the inhibition zone (DIZ) [2] [mm],diameter of the inhibition zone (DIZ) [3] [mm],diameter of the inhibition zone (DIZ) [4] [mm],diameter of the inhibition zone (DIZ) [5] [mm],diameter of the inhibition zone (DIZ) [6] [mm],diameter of the inhibition zone (DIZ) [7] [mm],diameter of the inhibition zone (DIZ) [8] [mm],diameter of the inhibition zone (DIZ) [9] [mm],diameter of the inhibition zone (DIZ) [10] [mm],diameter of the inhibition zone (DIZ) [11] [mm],diameter of the inhibition zone (DIZ) [12] [mm],diameter of the inhibition zone (DIZ) [13] [mm]
N#Cc1c(SCC(=O)c2ccccc2)nc(NN)c2c1CCCC2,0,0,0,0,0,0,10,12,12,0,0,0,0
N#Cc1c2c(c(-n3[nH]c(=O)cc3N)[nH]c1=S)CCCC2,0,0,0,0,0,0,0,8,0,0,10,0,9
Cc1cc(C)n(-c2nc(SCC#N)c(C#N)c3c2CCCC3)n1,8,12,0,0,10,0,8,10,0,8,0,0,8
CC(=O)CSc1nc(NN)c2c(c1C#N)CCCC2,0,11,0,0,8,12,0,12,20,0,0,0,11
N#Cc1c2c(c3[nH]ncn3c1=S)CCCC2,0,10,0,0,10,10,8,0,0,0,12,0,15
Cc1cc(C)n(-c2[nH]c(=S)c(C#N)c3c2CCCC3)n1,0,0,0,0,0,0,8,0,0,0,0,0,16
CC(=O)c1sc2c(c1N)c1c(c3nncn32)CCCC1,0,0,0,0,0,0,0,0,0,0,0,0,0
N#CCSc1c(C#N)c2c(c3nncn13)CCCC2,0,0,0,0,12,8,10,0,0,0,11,0,12
CC(=O)CSc1nc(-n2nc(C)cc2C)c2c(c1C#N)CCCC2,0,10,0,0,8,13,0,8,17,10,0,0,0
Clc1ccccc1C(c1ccccc1)(c1ccccc1)n1ccnc1 [CLOTRIMAZOLE],25,27,26,27,,,,26,40,25,,,
N#Cc1sc2c(c1N)c1c(c3nncn32)CCCC1,0,0,0,0,11,0,9,0,0,0,0,0,11
O=C(N[C@H](CO)[C@H](O)c1ccc([N+](=O)[O-])cc1)C(Cl)Cl [CHLORAMPHENICOL],,,,,40,34,20,,,,18,17,30
